What was measured:
[1] = molecular target: T1, Melanocyte-stimulating hormone receptor (Homo sapiens, UniProt Q01726); test: Effective concentration against Melanocortin 1 receptor transfected into L-cells was determined by concentration of peptide for 50% maximal cAMP generation; format: functional
Procedure, shortened: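 Human MC1R stably transfected into mouse L-cells, grown to confluence. Stopped with ice-cold ethanol. cAMP in the dried supernatant measured by competitive binding kit. Value is concentration for 50% maximal cAMP generation; n = 4.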

[2] = Relative rate determined by setting MTII equal to 1 and dividing the apparent k-1 by the MTII value; format: ADME
[3] = molecular target: T1, Melanocyte-stimulating hormone receptor; test: The concentration that inhibits 50% specific binding was determined against the Melanocortin 1 receptor
Procedure, shortened: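 Cloned human MC1R stably expressed in L-cells, grown to confluence. Cells washed in binding buffer (MEM, 25 mM HEPES pH 7.4, 0.2% BSA, phenanthroline, leupeptin, bacitracin). Cells washed, lysed in NaOH/Triton, gamma counted.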

[4] = molecular target: Melanocortin 1 receptor (Rana pipiens); test: Effective concentration for the effect of Melanocortin 1 receptor in the frog skin.

T1 sequence (Q01726 whole entry): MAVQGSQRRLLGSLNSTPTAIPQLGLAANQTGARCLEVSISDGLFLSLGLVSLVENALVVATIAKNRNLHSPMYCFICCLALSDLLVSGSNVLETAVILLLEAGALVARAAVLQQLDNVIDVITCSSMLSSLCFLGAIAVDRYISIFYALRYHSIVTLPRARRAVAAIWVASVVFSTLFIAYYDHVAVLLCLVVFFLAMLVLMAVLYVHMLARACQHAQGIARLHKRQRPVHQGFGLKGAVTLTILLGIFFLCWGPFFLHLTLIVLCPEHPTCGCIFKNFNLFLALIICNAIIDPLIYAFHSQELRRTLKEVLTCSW

Row | Compound | EC50 [1] | Relative dissociation rate [2] | IC50 [3] | EC50 [4]
1 | CCCC[C@H](NC(C)=O)C(=O)N[C@@H](CC(=O)O)C(=O)N[C@@H](Cc1c[nH]cn1)C(=O)N[C@@H](Cc1ccccc1)C(=O)N[C@@H](CCCN=C(N)N)C(=O)N[C@@H](C(=O)N[C@@H](CCCCN)C(N)=O)[C@H](C)c1c[nH]c2ccccc12 | 0.4 nM | 2.33 | 2 nM | –
2 | CCCC[C@H](NC(C)=O)C(=O)N[C@H]1CC(=O)NCCCCC(C(N)=O)NC(=O)C([C@H](C)c2c[nH]c3ccccc23)NC(=O)[C@H](CCCN=C(N)N)NC(=O)C(Cc2ccccc2)NC(=O)[C@H](Cc2c[nH]cn2)NC1=O (single isomer, unassigned) | 3 nM | 2.5 | 15 nM | 28.6 nM
3 | CCCC[C@H](NC(C)=O)C(=O)N[C@H]1CC(=O)NCCCCC(C(N)=O)NC(=O)C([C@@H](C)c2c[nH]c3ccccc23)NC(=O)[C@H](CCCN=C(N)N)NC(=O)C(Cc2ccccc2)NC(=O)[C@H](Cc2c[nH]cn2)NC1=O (single isomer, unassigned) | 0.3 nM | 0.75 | 0.5 nM | 0.44 nM
4 | CCCC[C@H](NC(C)=O)C(=O)N[C@H]1CC(=O)NCCCCC(C(N)=O)NC(=O)[C@@H]([C@@H](C)c2c[nH]c3ccccc23)NC(=O)[C@H](CCCN=C(N)N)NC(=O)C(Cc2ccccc2)NC(=O)[C@H](Cc2c[nH]cn2)NC1=O (single isomer, unassigned) | 1 nM | 2.58 | 3 nM | 0.06 nM

— ChEMBL document CHEMBL1128196, “Topographical modification of melanotropin peptide analogues with beta-methyltryptophan isomers at position 9 leads to differential potencies and prolonged biological activities” (J Med Chem, 1995)
